Most compounds without a hit are left out; they make up all but 1.3% or so of the library.
DAGLB inhibitor – diacylglycerol lipase beta (human) inhibition; Q8NCG7; HEK293T DAGLB membrane lysate, EnzChek fluorogenic substrate; inhibition, % at 5.17 µM; hit rate 0.059% among 340,000; AID 504411; in the data active = inhibition above about 34%;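 also: 0% = enzyme with vehicle and 100% = wells lacking enzyme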
MT1-MMP act inh – MT1-MMP (human) activation inhibition. hit rate 0.061% among 360,000. HT1080 RFP-PRO-GFP cells, GFP/RFP ratio fluorescence, overnight; percent of plate control window, DMSO zero. GFP/RFP ratio change, % at 20 µM;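 active = GFP/RFP ratio change of at least 30% with cell ATP level not reduced by more than half and red fluorescence within 50% of control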
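system = RFP-PRO-GFP reporter HT1080 cells | dosing = 20 µM single dose, 1% DMSO | timing = overnight cell settling, then overnight compound exposure, 37 °C, 5% CO2 | read-out basis = GFP/RFP fluorescence ratio | controls = DMSO and RFP-L50D-GFP cell wells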
SKN-1 inh – C. elegans SKN-1 inhibition; C. elegans VP596 Pgst-4::GFP/RFP ratio, acrylamide-induced, 24 h; inhibition, % at 21.8 µM; hit rate 0.49% among 360,000;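 active = interference check ratio from 0.5 to 1.5 plus GFP to RFP signal ratio inhibition reaching or exceeding a fixed threshold, cut at about 30% in these data, passing the limit was not always enough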
FAS-TE inh – blocks the thioesterase domain of human fatty acid synthase | recombinant FAS-TE, OMFH fluorogenic substrate, fluorescence endpoint | inhibition, % at 15 µM | hit rate 0.67% among 360,000 | AID 602261;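 active = compounds whose normalised, plate-corrected inhibition of enzyme fluorescence in the single-dose primary screen is 50% or more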;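 also: 0% = DMSO with enzyme and 100% = substrate without enzyme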
Target sequence (P49327 whole entry, looked up, the tested form may be a part): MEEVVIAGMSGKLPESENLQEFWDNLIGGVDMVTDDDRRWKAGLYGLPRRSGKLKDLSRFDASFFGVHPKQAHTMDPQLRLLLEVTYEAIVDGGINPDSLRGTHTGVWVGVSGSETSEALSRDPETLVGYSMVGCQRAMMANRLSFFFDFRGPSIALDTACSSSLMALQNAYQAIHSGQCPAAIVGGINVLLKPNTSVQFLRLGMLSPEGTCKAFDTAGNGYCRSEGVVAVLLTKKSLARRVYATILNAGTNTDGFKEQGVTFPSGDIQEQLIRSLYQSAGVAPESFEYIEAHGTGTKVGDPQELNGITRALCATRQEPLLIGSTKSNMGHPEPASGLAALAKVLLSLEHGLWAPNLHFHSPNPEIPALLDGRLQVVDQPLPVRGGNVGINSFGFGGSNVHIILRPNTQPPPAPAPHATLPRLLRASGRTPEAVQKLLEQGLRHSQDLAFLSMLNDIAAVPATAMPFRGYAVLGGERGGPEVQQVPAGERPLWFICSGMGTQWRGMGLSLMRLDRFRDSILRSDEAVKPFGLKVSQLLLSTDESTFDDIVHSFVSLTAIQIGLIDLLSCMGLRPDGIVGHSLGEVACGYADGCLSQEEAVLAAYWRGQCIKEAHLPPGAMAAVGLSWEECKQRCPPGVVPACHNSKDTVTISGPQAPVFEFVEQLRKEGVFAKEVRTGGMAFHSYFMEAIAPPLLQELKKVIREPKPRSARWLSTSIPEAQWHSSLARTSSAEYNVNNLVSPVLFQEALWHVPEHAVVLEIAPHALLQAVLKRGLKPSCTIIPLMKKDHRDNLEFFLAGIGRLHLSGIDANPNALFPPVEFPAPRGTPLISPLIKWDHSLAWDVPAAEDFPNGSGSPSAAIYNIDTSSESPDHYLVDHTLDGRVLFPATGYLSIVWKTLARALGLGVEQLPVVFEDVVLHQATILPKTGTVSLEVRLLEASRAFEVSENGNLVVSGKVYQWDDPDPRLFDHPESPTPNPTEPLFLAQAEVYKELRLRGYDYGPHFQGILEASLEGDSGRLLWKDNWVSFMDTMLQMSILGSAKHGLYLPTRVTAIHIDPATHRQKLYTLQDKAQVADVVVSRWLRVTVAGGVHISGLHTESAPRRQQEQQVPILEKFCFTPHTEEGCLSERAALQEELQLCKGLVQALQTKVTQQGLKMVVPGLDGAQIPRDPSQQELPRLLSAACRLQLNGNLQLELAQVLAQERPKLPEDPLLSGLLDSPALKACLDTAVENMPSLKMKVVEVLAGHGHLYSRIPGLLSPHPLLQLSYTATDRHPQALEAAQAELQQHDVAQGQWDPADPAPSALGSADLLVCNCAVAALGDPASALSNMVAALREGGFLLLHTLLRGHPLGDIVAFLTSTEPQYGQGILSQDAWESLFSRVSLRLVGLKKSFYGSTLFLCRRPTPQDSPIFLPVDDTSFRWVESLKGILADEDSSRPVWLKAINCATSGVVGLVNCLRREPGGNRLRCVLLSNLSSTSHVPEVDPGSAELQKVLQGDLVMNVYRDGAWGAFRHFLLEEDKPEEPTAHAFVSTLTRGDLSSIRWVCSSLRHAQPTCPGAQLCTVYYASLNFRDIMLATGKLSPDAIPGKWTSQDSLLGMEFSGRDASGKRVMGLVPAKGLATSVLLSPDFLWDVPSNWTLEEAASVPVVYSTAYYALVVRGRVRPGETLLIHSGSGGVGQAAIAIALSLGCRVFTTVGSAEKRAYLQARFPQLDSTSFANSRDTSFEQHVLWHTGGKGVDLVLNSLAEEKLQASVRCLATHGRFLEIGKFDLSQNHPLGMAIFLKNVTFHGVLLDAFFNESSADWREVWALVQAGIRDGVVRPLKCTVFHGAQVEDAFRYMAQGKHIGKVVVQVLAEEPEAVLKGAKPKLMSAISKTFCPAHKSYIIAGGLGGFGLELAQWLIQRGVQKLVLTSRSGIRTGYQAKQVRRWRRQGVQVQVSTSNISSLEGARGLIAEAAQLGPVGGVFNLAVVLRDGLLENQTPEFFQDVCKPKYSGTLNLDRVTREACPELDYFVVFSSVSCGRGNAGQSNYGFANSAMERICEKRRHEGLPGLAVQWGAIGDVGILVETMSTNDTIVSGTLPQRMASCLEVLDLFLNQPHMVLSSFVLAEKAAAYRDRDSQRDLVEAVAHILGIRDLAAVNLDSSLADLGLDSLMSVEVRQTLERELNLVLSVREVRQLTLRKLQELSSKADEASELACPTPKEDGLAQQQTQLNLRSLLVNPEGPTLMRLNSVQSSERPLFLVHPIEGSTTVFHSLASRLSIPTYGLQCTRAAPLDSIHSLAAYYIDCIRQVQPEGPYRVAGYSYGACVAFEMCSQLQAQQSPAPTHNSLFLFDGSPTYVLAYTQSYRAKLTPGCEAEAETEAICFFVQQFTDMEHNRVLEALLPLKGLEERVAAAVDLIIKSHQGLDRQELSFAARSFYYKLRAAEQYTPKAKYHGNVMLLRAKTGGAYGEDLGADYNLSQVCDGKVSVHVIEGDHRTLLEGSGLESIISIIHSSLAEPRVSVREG
hiPSC survival – enhancers of human iPSC single-cell survival; hiPSC single-cell survival, ATPlite luminescence; 100% = ROCK inhibitor wells, 0% = DMSO; survival enhancement, % at 20 µM; hit rate 0.044% among 360,000; in the data active = survival enhancement above about 18%;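 also: cells exposed to compounds for 16 hours before the ATP read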
* marks the source's active call; other numbers are inactive results.

CC(=O)Nc1cc2nn(-c3ccccc3)nc2cc1Cl was read as DAGLB inhibitor -0.8, MT1-MMP act inh 2.0, SKN-1 inh -3.1, FAS-TE inh -3.5 and hiPSC survival -2.5.
`CCOc1cc2c(cc1OCC)C(C(=O)O)C(c1cc(OC)c(OC)c(OC)c1)N(C)C2=O` (centres undefined) gave DAGLB inhibitor 3.3, MT1-MMP act inh -0.4, SKN-1 inh 35.7*, FAS-TE inh -10.2 and hiPSC survival 0.7.
Screening CCOc1ccccc1NC(=O)CSc1ncnc2c1oc1ccccc12 returned DAGLB inhibitor -1.0, MT1-MMP act inh -2.4, SKN-1 inh 34.5*, FAS-TE inh 22.1 and hiPSC survival 0.5.
For COC(=O)C1=CN(c2ccc(F)cc2)C(N)=C(C#N)C1c1cccc(F)c1 (centres undefined) the results were MT1-MMP act inh 2.2 and SKN-1 inh 14.0.
COc1ccc(CN2C(=O)c3ccccc3C2c2nnnn2-c2c(C)cccc2C)cc1OC (centres undefined) was read as MT1-MMP act inh -4.9, SKN-1 inh -9.1, FAS-TE inh 8.6 and hiPSC survival -0.3.
Screening Cn1nnnc1SCC(=O)N1CCN(c2cccc(Cl)c2)CC1 returned DAGLB inhibitor -7.2, MT1-MMP act inh -0.3, SKN-1 inh 39.5*, FAS-TE inh 4.5 and hiPSC survival 1.5.
`COc1ccc(CN2C[C@@H](CO)O[C@@H](n3cnc4c(NC5CCC5)ncnc43)C2)cc1` gave MT1-MMP act inh 7.0, SKN-1 inh -3.2, FAS-TE inh -5.4 and hiPSC survival -1.4.
For COCCNC(=O)C1(C)CCN(C(=O)c2ccc(OC)c(F)c2)C1 (centres undefined) the results were MT1-MMP act inh -2.3, SKN-1 inh 20.9, FAS-TE inh -3.7 and hiPSC survival -1.3.
Screening O=C1Nc2ccccc2C(O)(C(=O)NCc2ccco2)N1c1ccc(Cl)c(Cl)c1 (centres undefined) returned DAGLB inhibitor -0.1, MT1-MMP act inh -6.2, SKN-1 inh 42.0*, FAS-TE inh 1.2 and hiPSC survival 0.6.
For CC(/C=N/N1CCN(c2ccccn2)CC1)=C\c1ccccc1 the results were DAGLB inhibitor -1.9, MT1-MMP act inh 4.1, SKN-1 inh 66.8*, FAS-TE inh -4.1 and hiPSC survival -2.5.
CCc1ccc(C(=O)NNc2ccccc2F)cc1 was read as DAGLB inhibitor -1.0, MT1-MMP act inh -2.2, SKN-1 inh 8.2, FAS-TE inh -5.4 and hiPSC survival 0.1.
`O=C1NC[C@H](Cc2ccccc2)N(C[C@@H]2CCCN2C[C@H](Cc2ccc(O)cc2)N2C[C@H](Cc3ccccc3)N(CC3CCCCCC3)C(=O)C2=O)C1=O` gave MT1-MMP act inh -2.4, SKN-1 inh 37.1*, FAS-TE inh 42.8 and hiPSC survival 0.6.
For COCCNC(=O)C1(C)CCN(C(=O)c2oc3ccccc3c2C)C1 (centres undefined) the results were MT1-MMP act inh -1.3, SKN-1 inh -18.8, FAS-TE inh -7.3 and hiPSC survival 3.6.
Screening N#CCC(=O)N/N=C/c1cc([N+](=O)[O-])ccc1N1CCCC1 returned DAGLB inhibitor 1.9, MT1-MMP act inh 5.1, SKN-1 inh 7.1, FAS-TE inh 27.0 and hiPSC survival -0.4.
Screening Cc1cc(=O)[nH]c(SCC(=O)NCC2CCCO2)n1 (centres undefined) returned DAGLB inhibitor -2.0, MT1-MMP act inh 0.5, SKN-1 inh 14.7, FAS-TE inh -6.3 and hiPSC survival 0.5.
CN(C)c1ccc(N=Nc2cccc(F)c2)cc1 was read as DAGLB inhibitor 23.1, MT1-MMP act inh 0.8, SKN-1 inh 34.2*, FAS-TE inh 20.1 and hiPSC survival -0.6.
Screening CCN(CC(=O)Nc1ccccc1C(F)(F)F)C(=O)c1ccc(NC(=O)c2cccs2)cc1 returned DAGLB inhibitor 0.6, MT1-MMP act inh 1.0, SKN-1 inh 47.5*, FAS-TE inh -4.6 and hiPSC survival -1.1.
For Cc1ccc([C@H]2N[C@]3(CCCN(Cc4ccc(F)cc4)C3=O)[C@H]3C(=O)N(C)C(=O)[C@@H]23)cc1 the results were DAGLB inhibitor -1.5, MT1-MMP act inh 2.2, SKN-1 inh -29.7, FAS-TE inh -8.1 and hiPSC survival 7.6.
For CCC(=O)c1ccc(OCC(O)CN2CCN(S(=O)(=O)N3CCCCC3)CC2)cc1 (centres undefined) the results were DAGLB inhibitor -0.5, MT1-MMP act inh 0.9, SKN-1 inh 35.4*, FAS-TE inh -2.2 and hiPSC survival 3.5.
`CC(C)C[C@H]1CN(CCCC[C@@H]2CNC(=O)C(=O)N2CC2CCCCC2)C(=O)C(=O)N1CCc1ccc(O)cc1` gave MT1-MMP act inh 4.8, SKN-1 inh 18.5, FAS-TE inh 1.5 and hiPSC survival 0.6.
`CCCS(=O)(=O)NC(=O)C1(C)CCN(C(=O)c2snnc2C)C1` (centres undefined) gave MT1-MMP act inh 1.5, SKN-1 inh 12.8, FAS-TE inh -5.3 and hiPSC survival -1.6.
Screening O=c1c(-c2ccc(Br)cc2)coc2c(CN3CCOCC3)c(O)ccc12 returned DAGLB inhibitor 3.1, MT1-MMP act inh 1.0, SKN-1 inh 35.2*, FAS-TE inh -1.8 and hiPSC survival -1.4.
c1csc(Cn2nnnc2CN2CCN(c3nc4ccccc4s3)CC2)c1 was read as DAGLB inhibitor 3.1, MT1-MMP act inh 3.9, SKN-1 inh 36.2*, FAS-TE inh 33.0 and hiPSC survival -2.2.
For CCN(CC)c1ccc(/C=C2\C(=O)c3ccc(C(=O)O)cc3C2=O)cc1 the results were DAGLB inhibitor -107.9, MT1-MMP act inh -27.1, SKN-1 inh 36.3*, FAS-TE inh -9.3 and hiPSC survival -1.5.
`Cc1cc2nc(-c3ccco3)c(Cc3ccccc3C(F)(F)F)n2c(C)c1Br` gave MT1-MMP act inh -2.7, SKN-1 inh 3.9, FAS-TE inh 22.9 and hiPSC survival -1.1.
CC(=O)Nc1ccc(NC(=O)c2ccc(-c3ccnn3C)c3ccoc23)cc1 was read as MT1-MMP act inh 4.9, SKN-1 inh 2.8, FAS-TE inh -3.2 and hiPSC survival 0.8.
Screening COC(=O)C1=CN(c2cccc(OCc3ccccc3)c2)C(N)=C(C#N)C1c1cccc(F)c1 (centres undefined) returned MT1-MMP act inh 2.6 and SKN-1 inh 5.1.
Screening COc1ccc(C2=Nc3ccccc3N(C(=O)c3ccc(C(F)(F)F)cc3)C2C(=O)Nc2ccc3c(c2)OCCO3)cc1 (centres undefined) returned MT1-MMP act inh -0.3 and SKN-1 inh -11.9.
COc1cc2c(cc1[N+](=O)[O-])-c1ccccc1C2 was read as DAGLB inhibitor -6.2, MT1-MMP act inh 0.3, SKN-1 inh 9.0, FAS-TE inh 14.7 and hiPSC survival -1.1.
Screening Cc1cc(NC(=O)CCc2ccc(C)o2)no1 returned DAGLB inhibitor -2.2, MT1-MMP act inh 2.8, SKN-1 inh 30.9*, FAS-TE inh -9.7 and hiPSC survival 4.3.
